What follows are molecules tested against RNA-directed RNA polymerase (UniProt O39930) (assay: Inhibitory concentration against NS5B HCV polymerase using [alpha-32P]UTP as radioligand (30 degree C for 2 h, at pH 7.5 with Tris-HCl buffer)).
Chain of RNA-directed RNA polymerase (O39930 whole entry): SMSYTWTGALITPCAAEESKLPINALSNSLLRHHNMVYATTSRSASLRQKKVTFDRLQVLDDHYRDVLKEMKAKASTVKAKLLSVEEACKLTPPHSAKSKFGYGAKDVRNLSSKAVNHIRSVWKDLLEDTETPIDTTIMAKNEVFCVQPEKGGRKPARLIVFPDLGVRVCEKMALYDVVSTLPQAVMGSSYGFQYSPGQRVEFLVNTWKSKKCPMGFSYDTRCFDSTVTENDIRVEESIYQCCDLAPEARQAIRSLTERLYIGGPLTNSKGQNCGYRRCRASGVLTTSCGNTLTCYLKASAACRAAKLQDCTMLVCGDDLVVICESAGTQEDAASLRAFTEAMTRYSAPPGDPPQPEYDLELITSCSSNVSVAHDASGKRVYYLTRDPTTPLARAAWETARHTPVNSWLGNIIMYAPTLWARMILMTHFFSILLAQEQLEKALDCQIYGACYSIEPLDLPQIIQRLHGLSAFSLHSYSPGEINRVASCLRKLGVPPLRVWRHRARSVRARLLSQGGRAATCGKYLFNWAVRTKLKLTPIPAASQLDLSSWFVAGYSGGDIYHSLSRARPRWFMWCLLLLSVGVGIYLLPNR
Method in brief: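 Recombinant HCV RdRp (1 nM) in 20 mM Tris-HCl pH 7.5, 5 mM MgCl2, 1 mM DTT, 1 mM EDTA, RNase inhibitor, 50 µg/mL actinomycin D, 10 µg/mL RNA template, 0.5 mM ATP/CTP/GTP, [α-32P]UTP, limiting nucleotide 10 µM. 30 °C, 2 h; proteinase K stop, extraction, urea-PAGE, phosphorimaging. IC50s rescaled by a reference inhibitor's measured/literature IC50 ratio.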
With Cc1ccc(Cn2cccc2C=CC(=O)CC(=O)C(=O)O)cc1 the IC50 was 28 µM. O=C(O)C(=O)CC(=O)c1cc(I)cn1Cc1ccc(F)cc1 [(Z)-4-[1-(4-Fluoro-benzyl)-4-iodo-1H-pyrrol-2-yl]-2-hydroxy-4-oxo-but-2-enoic acid] showed an IC50 of 18 µM. For N#Cc1cccc(Cl)c1COc1cc(O)cc(C(=O)CC(=O)C(=O)O)c1 [(Z)-4-[3-(2-Chloro-6-cyano-benzyloxy)-5-hydroxy-phenyl]-2-hydroxy-4-oxo-but-2-enoic acid], the IC50 was 0.1 µM. With O=C(O)C(=O)CC(=O)c1ccc(N2CCCCC2)s1 [(Z)-2-Hydroxy-4-oxo-4-(5-piperidin-1-yl-thiophen-2-yl)-but-2-enoic acid] the IC50 was 8.2 µM. Work on O=C(O)C(=O)CC(=O)c1cccc(-c2ccccc2)c1 yielded an IC50 of 28 µM. O=C(O)C(=O)CC(=O)c1cccc(OCc2ccc(-c3ccccc3)cc2)c1 [(Z)-4-[3-(Biphenyl-4-ylmethoxy)-phenyl]-2-hydroxy-4-oxo-but-2-enoic acid] gave an IC50 of 50 µM. In the case of O=C(O)C(=O)CC(=O)c1cccn1Cc1ccc2ccccc2c1 [(Z)-2-Hydroxy-4-(1-naphthalen-2-ylmethyl-1H-pyrrol-2-yl)-4-oxo-but-2-enoic acid], the IC50 is reported as 13 µM. O=C(O)C(=O)CC(=O)c1cccc(NC(=O)C(=O)O)c1 [(Z)-2-Hydroxy-4-[3-(oxalyl-amino)-phenyl]-4-oxo-but-2-enoic acid] showed an IC50 of 19 µM. Work on N#CCCCCn1cccc1C(=O)CC(=O)C(=O)O [(Z)-4-[1-(4-Cyano-butyl)-1H-pyrrol-2-yl]-2-hydroxy-4-oxo-but-2-enoic acid] yielded an IC50 of 13 µM. With O=C(O)C(=O)CC(=O)c1cccc(Oc2ccccc2)c1 the IC50 was 19 µM. With O=C(O)C(=O)CC(=O)c1ccco1 the IC50 was 50 µM. For Cn1cc(C(=O)c2ccc(F)cc2)cc1C=CC(=O)CC(=O)C(=O)O [(Z)-6-[4-(4-Fluoro-benzoyl)-1-methyl-1H-pyrrol-2-yl]-2-hydroxy-4-oxo-hexa-2,5-dienoic acid], the IC50 was 16 µM. Molecule COc1ccc(Cn2cccc2C=CC(=O)CC(=O)C(=O)O)cc1 has an IC50 of 16 µM. In the case of Cc1cc(C)c(C(=O)CC(=O)C(=O)O)s1 [(Z)-4-(3,5-Dimethyl-thiophen-2-yl)-2-hydroxy-4-oxo-but-2-enoic acid], the IC50 is reported as 8.2 µM. For O=C(O)C(=O)CC(=O)c1cccc(OCc2cccc(Oc3ccccc3)c2)c1 [(Z)-2-Hydroxy-4-oxo-4-[3-(3-phenoxy-benzyloxy)-phenyl]-but-2-enoic acid], the IC50 was 50 µM. Cc1ccccc1Cn1cccc1C=CC(=O)CC(=O)C(=O)O [(Z)-6-[1-((E)-obenzyl)-1H-Pyrrol-2-yl]-2-hydroxy-4-oxo-hexa-2,5-dienoic acid] gave an IC50 of 18 µM. With O=C(C=Cc1c[nH]c2ccc(Cl)cc12)CC(=O)C(=O)O [(Z)-6-((E)-5-Chloro-1H-indol-3-yl)-2-hydroxy-4-oxo-hexa-2,5-dienoic acid] the IC50 was 18 µM. Molecule O=C(O)C(=O)CC(=O)c1ccsc1Cc1ccc(F)cc1 [(Z)-4-[2-(4-Fluoro-benzyl)-thiophen-3-yl]-2-hydroxy-4-oxo-but-2-enoic acid] has an IC50 of 18 µM. In the case of O=C(C=Cc1cccn1Cc1cccc(F)c1)CC(=O)C(=O)O [(Z)-6-[1-(3-Fluoro-benzyl)-1H-pyrrol-2-yl]-2-hydroxy-4-oxo-hexa-2,5-dienoic acid], the IC50 is reported as 18 µM. With O=C(O)C(=O)CC(=O)c1cccn1Cc1ccc(O)cc1 [(Z)-2-Hydroxy-4-[1-(4-hydroxy-benzyl)-1H-pyrrol-2-yl]-4-oxo-but-2-enoic acid] the IC50 was 13 µM.

Reference: BindingDB's records for doi:10.1021/jm0504454 (Sapienza University of Rome, 2005)
